Measured values pooled from the literature.
Protocols differ between the studies behind these lines.
KIT L576P: Mast/stem cell growth factor receptor Kit (KIT, Homo sapiens, UniProt P10721, L576P)
KIT A829P: Mast/stem cell growth factor receptor Kit (KIT, Homo sapiens, UniProt P10721, A829P)
KIT T670I/V559D: Mast/stem cell growth factor receptor Kit (KIT, Homo sapiens, UniProt P10721, T670I/V559D)
KIT: Mast/stem cell growth factor receptor Kit (KIT, Homo sapiens, UniProt P10721)
KIT V559D: Mast/stem cell growth factor receptor Kit (KIT, Homo sapiens, UniProt P10721, V559D)
KIT D816V: Mast/stem cell growth factor receptor Kit (KIT, Homo sapiens, UniProt P10721, D816V)
KIT D816H: Mast/stem cell growth factor receptor Kit (KIT, Homo sapiens, UniProt P10721, D816H)
KIT V559D/V654A: Mast/stem cell growth factor receptor Kit (KIT, Homo sapiens, UniProt P10721, V559D/V654A)
KIT autoinhibited: Mast/stem cell growth factor receptor Kit, autoinhibited (KIT, Homo sapiens, UniProt P10721)

CC1CCCN1c1nccc(-c2cnn3ncccc23)n1 (stereo not shown)  remaining binding (KIT L576P; binding; 1 µM): 100%
COc1cnc(Nc2cccc(S(N)(=O)=O)c2)nc1N1CCN(c2ccccc2)C(=O)C1  remaining binding (KIT A829P; binding; competition with immobilised ligand; 1 µM): 68%
Cc1cc(-n2nc(Cc3cc(F)cc(C(F)(F)F)c3)nc2C)ccc1C(N)=O  remaining binding (KIT A829P; cell-free assay; competition with immobilised ligand; 1 µM): 100%
Nc1ncc2c(n1)-c1c([nH]c3ccc(C#CC4CC4)cc13)CCCC2  remaining binding (KIT T670I/V559D; binding; competition with immobilised ligand; 1 µM): 94%
N#Cc1ccccc1CSc1nnc2c(n1)[nH]c1ccccc12  remaining binding (KIT T670I/V559D; binding; competition with immobilised ligand; 10 µM): 100%
C[C@@H]1CN(c2ccc3ncc(-c4ccc5[nH]nc(C6CC6)c5c4)n3n2)C[C@H](C)O1  remaining binding (KIT; binding; competition with immobilised ligand; 0.5 µM): 50%
CNC(=O)[C@@H]1CC[C@@H](n2c(-c3ccc4cnccc4c3)nc3ccc(C(=O)NCc4cccc(C(N)=O)c4)cc32)C1  remaining binding (KIT V559D; binding; competition with immobilised ligand; 1 µM): 100%
CN1CCN(c2ccc(Nc3nccc(-c4ccccc4)n3)cc2C(F)(F)F)CC1  remaining binding (KIT V559D; binding; 10 µM): 0.05%
NS(=O)(=O)c1cc(NC(=O)C2(c3ccccc3Cl)CC2)ccc1Oc1cccc(Cl)c1  remaining binding (KIT A829P; cell-free assay; competition with immobilised ligand; 1 µM): 69%
CN1CCN(c2ccc(Nc3nccc(-c4cccc([N+](=O)[O-])c4)n3)cc2C(F)(F)F)CC1  remaining binding (KIT D816V; binding; 10 µM): 1.1%
CCC(=O)N[C@H]1CC[C@@H](C(=O)N(C)c2ccc(-c3nc4ccccc4o3)cc2)C1  remaining binding (KIT D816V; cell-free assay; competition with immobilised ligand; 1 µM): 86%
c1cncc(-c2cccc(Nc3nccc(NC4CCCCC4)n3)c2)c1  remaining binding (KIT D816H; binding; competition with immobilised ligand; 10 µM): 13%
O=C(N1CCS(=O)(=O)CC1)N1C[C@H](c2ccc(OC(F)(F)F)cc2)C[C@H](c2nc(C3CC3)no2)C1  remaining binding (KIT V559D/V654A; cell-free assay; competition with immobilised ligand; 1 µM): 100%
C=CC(=O)N1CCC(C(=O)NCC(=O)N2CCN(c3nc(-c4cnc(N)nc4C(F)F)nc(N4CCOCC4)n3)CC2)CC1  remaining binding (KIT L576P; binding; competition with immobilised ligand; 1 µM): 53%
F[C@@H]1CCN(c2nccc(-c3cnn4ncccc34)n2)C1  remaining binding (KIT autoinhibited; binding; 1 µM): 100%
CCN1CCN(Cc2ccc(C(=O)Nc3ccc(C)c(Oc4ccc5c(c4)CC(=O)N5)c3)cc2C(F)(F)F)CC1  remaining binding (KIT D816V; binding; competition with immobilised ligand; 1 µM): 81%
COc1cnc(Nc2cccc(S(N)(=O)=O)c2)nc1N1CCN(c2ccccc2)CC1  remaining binding (KIT A829P; binding; competition with immobilised ligand; 1 µM): 65%
Cc1cnc(Nc2ccc(C(=O)N3CCC(N4CCCC4)CC3)cc2)nc1-c1cc2ccccc2s1  remaining binding (KIT L576P; binding; competition with immobilised ligand; 1 µM): 1%
CN(C)c1nccc(-c2cnc3ncccn23)n1  remaining binding (KIT D816H; binding; 1 µM): 52%
COc1ncc2cc3ccccc3nc2c1C#N  remaining binding (KIT V559D; cell-free assay; competition with immobilised ligand; 5 µM): 94%
CC(C)(O)c1cncc(-c2nc3ccc(F)cc3n2C2CC2)c1  remaining binding (KIT D816H; cell-free assay; competition with immobilised ligand; 1 µM): 100%
O=C(NCC1CCOCC1)c1n[nH]cc1NC(=O)c1c(F)cccc1F  remaining binding (KIT; binding; competition with immobilised ligand; 1 µM): 100%
O=C(O)[C@H]1[C@H](Cn2nnc3ccccc3c2=O)CC[C@@H]1C(=O)c1ccc(OCCC2CCOCC2)cc1  remaining binding (KIT L576P; cell-free assay; competition with immobilised ligand; 1 µM): 96%
O=C(c1ccc(Nc2nccc(-c3cc4ccccc4s3)n2)cc1)N1CCC(N2CCCC2)CC1  remaining binding (KIT; binding; competition with immobilised ligand; 1 µM): 53%
C[C@@H](c1ccc(-n2cnc3c(N)ncnc32)cc1)N1CCc2nn(C)c(Cc3ccccc3)c2C1=O  remaining binding (KIT V559D/V654A; binding; competition with immobilised ligand; 0.1 µM): 78%
CO[C@H]1CC[C@H](CNc2ccc(S(=O)(=O)NC(=O)c3ccc(N4CCN(CC5=C(c6ccc(Cl)cc6)CC(C)(C)CC5)CC4)cc3Oc3cnc4[nH]ccc4c3)cc2[N+](=O)[O-])CC1  remaining binding (KIT V559D; cell-free assay; competition with immobilised ligand; 1 µM): 99%
O=C(c1ccc(Nc2ncc(Cl)c(-c3ccc(Cl)s3)n2)cc1)N1CCC(N2CCCC2)CC1  remaining binding (KIT V559D/V654A; binding; competition with immobilised ligand; 1 µM): 9.3%
C[C@@H]1CCN(c2nccc(-c3cnn4ncccc34)n2)C1  remaining binding (KIT; binding; 1 µM): 100%
O=C(NCCCN1CCOCC1)c1ccc(Nc2ncc(Cl)c(-c3ccc(Cl)s3)n2)cc1  remaining binding (KIT; binding; competition with immobilised ligand; 1 µM): 0.05%
CC(C)(C)c1ccc(-c2nc(CBr)nn2-c2cccc(O)c2)cc1  remaining binding (KIT D816V; cell-free assay; competition with immobilised ligand; 10 µM): 95%
CN(c1nccc(-c2cnn3ncccc23)n1)C1CC1  remaining binding (KIT autoinhibited; binding; 1 µM): 100%
O=C(c1ccc(Nc2ncc(Cl)c(-c3cc4ccccc4s3)n2)cc1)N1CCC(N2CCCC2)CC1  remaining binding (KIT D816V; binding; competition with immobilised ligand; 1 µM): 13%
COc1ccnn2ncc(-c3ccnc(N(C)C)n3)c12  remaining binding (KIT V559D/V654A; binding; 1 µM): 100%
O=C(Nc1c[nH]nc1C(=O)NC1CCNCC1)c1cc(F)cc(F)c1  remaining binding (KIT D816V; binding; competition with immobilised ligand; 1 µM): 100%
Cc1cnn2ncc(-c3ccnc(N(C)C)n3)c2c1  remaining binding (KIT L576P; binding; 1 µM): 100%
O=C(Nc1cccnn1)N1CCC(=Cc2cccc(Oc3ccc(C(F)(F)F)cn3)c2)CC1  remaining binding (KIT T670I/V559D; cell-free assay; competition with immobilised ligand; 1 µM): 96%
O=C(NCCCN1CCOCC1)c1ccc(Nc2nccc(-c3cc4ccccc4s3)n2)cc1  remaining binding (KIT T670I/V559D; binding; competition with immobilised ligand; 1 µM): 29%
